Test system: MS2 coat protein
Test: apparent Kd, MS2 coat protein; higher = weaker binding; RNA-MaP array; FMN 200 µM where present
Method in brief: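 Stalled E. coli RNA polymerase transcribed each design on Illumina sequencing-chip clusters. The clusters were titrated with SNAP-549-labelled MS2 coat protein, starting at 0.7 or 1.5 nM and doubling up to 3 µM, first without ligand and then with constant ligand, in 100 mM Tris-HCl pH 7.5, 80 mM KCl, 4 mM MgCl2, BSA, DTT, yeast tRNA and Tween-20. Green signal was normalised to red-channel RNA signal and to the control-cluster median Fmax. The apparent Kd is the median of filtered binding-curve fits made for each cluster.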

[1] = designed as: OFF switch for flavin mononucleotide, no ligand
[2] = ligand present: flavin mononucleotide, designed as: OFF switch for flavin mononucleotide
[3] = designed as: ON switch for flavin mononucleotide, no ligand
[4] = ligand present: flavin mononucleotide, designed as: ON switch for flavin mononucleotide

| Sequence | apparent Kd [1] [nM] | apparent Kd [2] [nM] | apparent Kd [3] [nM] | apparent Kd [4] [nM] |
| --- | --- | --- | --- | --- |
| CUGAGCUGAGGAUAUACAUGAGGAUCACCCAUGUGUUCCAGCUUGCGUACAGGCAGAUGUAGAAGGCAGUUCGG | 41.4 | 102 | – | – |
| CUGAGCUGAGGAUAUACAUGAGGAUCACCCAUGUUAAGCAGCUAGCGUAAAAGCAGAUGUAGAAGGCAGUUCGG | 18.9 | 20.3 | – | – |
| CUGAGGUCAGGAUAUGCAUGGCGGGACUUGCGUCGUGGCGUGCAGAAGGGACAUGAGGAUCACCCAUGUGGAGA | 88.5 | 203 | – | – |
| CUGAUGUCAGGAUAUCAGAAAAGGUGCGAGGACGCACCAAAUGAGAAGGGACAUGAGGAUCACCCAUGUAAAAC | 22.3 | 139 | – | – |
| CUGAUGUCAGGAUAUCGGUGGCUCACUUGUGUGUGCCAGACCGAGAAGGGACAUGAGGAUCACCCAUGUUUUUA | 86.1 | 370 | – | – |
| CUGAUGUGAGGAUAUCGGGCUACAGCCCUGCUGCUAGCAAACGAGAAGGCACAUGAGGAUCACCCAUGUAAGAA | 24 | 28.6 | – | – |
| CUGCUUCCCAGUAUGGGUAUUUUUACAGAAGGCCAGGCACAUGAGGAUCACCCAUGUCAAGUUUUGGAGGAUAUGUUAUUGUCG | – | – | 8.53 | 4.72 |
| CUGGUUGUCGAGGAUAUGCACCGGCUCGCUGACGCAGAAGGCGACACAUGAGGAUCACCCAUGUCGGUUCGCGA | 15.6 | 31.3 | – | – |
| CUGUGACGGUGCGCAAGUGGACGGAGAAGGGACACAUGAGGAUCACCCAUGUGAGCCUGCUAUUGUCAGGAUAUCCGUUCGUAC | 8.69 | 13.8 | – | – |
| CUGUGGGCCAUAGGAUAUGCGCAGAAUUAGCAAGCAGAAGGGUGGAUCGUACAAUAAUAACUACAUGAGGAUCACCCAUGUGCU | – | – | 360 | 39.6 |
| CUGUGUAAAGGAUAUACAUGAGGAUCACCCAUGUGAUGUCCAAACCUGAACGGUUCGUGUAGAAGGUUGCUCUU | 20.9 | 19 | – | – |
| CUGUUACAUGAGGAUCACCCAUGUGAGGAUAUGGUUCGGUACUGUCCUGUCGCGUACUCCAGAAGGCACGUGUC | 29.4 | 29.9 | – | – |
| CUGUUAUAGGUCCAUUUUAACAACAUGAGGAUCACCCAUGUGCAGGAUAUCGUGUUAAUUUUCAUCGAGAAGGGCAUAGUCACG | 27.2 | 58.4 | – | – |
| CUGUUGUGGUGCUGCUUGGCUUGGAGAGAAGGGUGAUUCACAUGAGGAUCACCCAUGUAGGACUUACAGGAUAUUUCCGGGUCU | – | – | 17.8 | 18.8 |
| CUUAAACAUGAGGAUCACCCAUGUCAGGAUAUGAUACUAUGUACUUCGGUACAUAGUAUCAGAAGGGAUAUGAA | 49 | 64.8 | – | – |
| CUUAGACAUGAGGAUCACCCAUGUGAGGAUAUGAUGCGAUCGUCGAAAGACGAUAGCAUCAGAAGGCACAUAUG | 132 | 301 | – | – |
| CUUAGACAUGAGGAUCACCCAUGUGAGGAUAUGAUGCGAUCGUGCUGACAUGAUCGCAUCAGAAGGCACAAAUG | 141 | 173 | – | – |
| CUUCAGUCAGGAUAUCUGCACGCUGGUGAGACCGGACGGAAGGAGAAGGGACAUGAGGAUCACCCAUGUAAAGC | 14 | 17.5 | – | – |
| CUUCAGUCAGGAUAUGUUAAUCUCGCCACUCGGCGAACCGGACAGAAGGGACAUGAGGAUCACCCAUGUUAAAA | 34.7 | 19.7 | – | – |

| Sequence | apparent Kd [1] [nM] | apparent Kd [2] [nM] | apparent Kd [3] [nM] | apparent Kd [4] [nM] |
| --- | --- | --- | --- | --- |
| CUUCGACAUGAGGAUCACCCAUGUCAGGAUAUUGUUUAUCUGGUGUUGUCCAGAUAUGCAAGAAGGGAUGUGUG | 38.4 | 38.1 | – | – |
| CUUCGUAUAGAGGAUAUAGGAUACCUCGGUGUCCUAGAAGGCUGUACAUGAGGAUCACCCAUGUACUUCAGAUC | 11.6 | 16 | – | – |
| CUUCGUGAUGCAGGAUAUGUUUGCUUUUUGCGCACAGAAGGGCAUCACAUGAGGAUCACCCAUGUGAGUAGAAAACCGUGGAAA | 14.1 | 79.3 | – | – |
| CUUCUGUAAGGAUAUGUAUGCUCCUGGUAUGUCGCGAGGAGACAGAAGGUACAUGAGGAUCACCCAUGUGGGCG | 168 | 304 | – | – |
| CUUCUGUGAGGAUAUGUGAACCCGUGCCGAAAGGAUGGGAAACAGAAGGCACAUGAGGAUCACCCAUGUAAAAU | 35.3 | 179 | – | – |
| CUUGUGUUAGGAUAUGCGCCCUGCAGAAGCAGGGCCAGAGAGCAGAAGGAACAUGAGGAUCACCCAUGUGUGAC | 65.5 | 53.7 | – | – |
| CUUGUUUAUGUGAGGAUAUACUGUUAGUAAUGUUUGUAGAAGGUACAUGAGGAUCACCCAUGUUUAUUUCCUUU | 14.2 | 13.1 | – | – |
| CUUGUUUAUGUGAGGAUAUACUGUUAGUAAUGUUUGUAGAAGGUACAUGAGGAUCACCCAUGUUUAUUUUUUUU | 20.5 | 19.7 | – | – |
| CUUUAGUGAGGAUAUCAGUAGUAAUACAAUAGUAUUACUGCUGAGAAGGCACAUGAGGAUCACCCAUGUUCCUC | 38.1 | 169 | – | – |
| CUUUCGUGAGGAUAUGAAACUUCGAUCGUGAGAUCGAGGCUACAGAAGGCACAUGAGGAUCACCCAUGUUCCUC | 34.6 | 420 | – | – |
| CUUUCGUGAGGAUAUGUGGCUUCGAUCGUGAGAUCGAGAAAACAGAAGGCACAUGAGGAUCACCCAUGUUCCUC | 41 | 515 | – | – |
| CUUUCGUUAGCAGGAUAUGGACAGGCCUGUCCGUAUUGAGUCAGUAACAUGAGGAUCACCCAUGUCCAGAAGGGCUCGAAGGGA | 14.1 | 46.6 | – | – |
| CUUUGACAUGAGGAUCACCCAUGUGAGGAUAUGAUGCGAUCGUCGAAAGACGAUAGCAUCAGAAGGCACAUAUG | 85.7 | 238 | – | – |
| CUUUUGUGAGGAUAUCAGUAGUAAAAAAAUAAAAUUACUACUUAGAAGGCACAUGAGGAUCACCCAUGUUCCUC | 23.4 | 53 | – | – |
| CUUUUGUGAGGAUAUCAGUAGUAAAUAAAUAAAAUUACUACUGAGAAGGCACAUGAGGAUCACCCAUGUUCCUC | 41.2 | 305 | – | – |
| CUUUUGUGAGGAUAUCAGUAGUAAUAAUAUAAAAUUACUACUGAGAAGGCACAUGAGGAUCACCCAUGUUCCUC | 37.2 | 185 | – | – |
| CUUUUGUGAGGAUAUCAGUAGUAAUACAAUAGUAUUACUACUGAGAAGGCACAUGAGGAUCACCCAUGUUCUUC | 25.5 | 68.2 | – | – |
| CUUUUGUGAGGAUAUCAGUAGUAAUACAAUAGUAUUACUACUGAGAAGGCACAUGAGGAUCACCCAUGUUUCUC | 42.4 | 121 | – | – |
| CUUUUGUGAGGAUAUCAGUAGUUAAUAAAUAAAAUUACUACUGAGAAGGCACAUGAGGAUCACCCAUGUUCCUC | 37.1 | 211 | – | – |

| Sequence | apparent Kd [1] [nM] | apparent Kd [2] [nM] | apparent Kd [3] [nM] | apparent Kd [4] [nM] |
| --- | --- | --- | --- | --- |
| CUUUUGUGAGGAUAUCAUUAGUAAAAAAAUAAAAUUACUACUGAGAAGGCACAUGAGGAUCACCCAUGUUCCUC | 35.5 | 233 | – | – |
| CUUUUGUGAGGAUAUUAGUAGUAAAAAAAUAAAAUUACUACUGAGAAGGCACAUGAGGAUCACCCAUGUUCCUU | 14.8 | 39 | – | – |
| CUUUUGUGAGGAUAUUAGUAGUAAAUGAAUAAAAUUACUACUGAGAAGGCACAUGAGGAUCACCCAUGUUCCUC | 44.1 | 493 | – | – |
| CUUUUGUGAGGAUAUUAGUAGUAAAUGAUUAAAAUUAUUACUGAGAAGGCACAUGAGGAUCACCCAUGUUCCUC | 45.1 | 655 | – | – |
| CUUUUGUGAGGAUAUUAGUAGUAAAUUAAUAAAAUUACUACUGAGAAGGCACAUGAGGAUCACCCAUGUUCCUC | 30.8 | 190 | – | – |
| CUUUUGUGAGGAUAUUAGUAGUUUAUAAUUGGUGUUAUUACUGAGAAGGCACAUGAGGAUCACCCAUGUACAAC | 47.9 | 181 | – | – |
| GAAAACGGAGAGGAUAUUUGAGAUCAAAGCUCCAAAGAAGGCUCCACAUGAGGAUCACCCAUGUGGUCUUCAAU | 14.6 | 107 | – | – |
| GAAAAGUCAGGAUAUGCAGAUAAAAAAACGAAAAAAAAUCUGCAGAAGGGACAUGAGGAUCACCCAUGUAAAAG | 35.3 | 74.6 | – | – |
| GAAAAUACAUGAGGAUCACCCAUGUAGGAUAUCGCUAUUGUAAUCAUGUUACAUGAUUACAAUAGCGAGAAGGACGUGAGAAAG | 24.7 | 22.3 | – | – |
| GAAACCUAGUCAGGAUAUCGGGCAAUAAUUGCACGAGAAGGGACAUGAGGAUCACCCAUGUACACCUCUGGUGAGUCUCGCAGG | 24.4 | 73.6 | – | – |
| GAAGGCUGGUAGAAGGAUCCUCACAUGAGGAUCACCCAUGUAACAGCGGAUAGGAUAUACCGUCUUUCAUGUUGGUCUCCCUAA | – | – | 461 | 46.5 |
| GAAUAAUUGAUCCUUUUUUAUUACAUGAGGAUCACCCAUGUGCAGGAUAUCGAUUAUUAUAGUUUCGAGAAGGGCAAGAACUAU | 27.5 | 128 | – | – |
| GAAUAUUCGUUGUACAUGAGGAUCACCCAUGUAACUUGACAUGAGGAUAUGGAUUCUAAUUGGAUCCAGAAGGCAUGAAUAUUC | – | – | 48.4 | 21.8 |
| GAAUUCGCAUGAGGAUAUGCACUCAUUUCAUGUGCAGAAGGUAUAACAUUAGACAUGAGGAUCACCCAUGUAUUAGUCAUUAAC | – | – | 10.1 | 9.37 |
| GACAACAGAGGAUAUGCAUUGAGAUAGUUAUGAAGGUUGUUACAUGAGGAUCACCCAUGUAGAAGGCUGUCGUU | 18.3 | 24.3 | – | – |
| GACAUACAUGAGGAUCACCCAUGUUCAGGCGAACAAGGAUAUGUGUGGAAACCAUACUAUACAGAAGGUGUCUGUC | – | – | 63.1 | 38.8 |
| GACAUCGCAGGAUAUUAGGGUUUGUACAUGAGGAUCACCCAUGUUAAUUGGGUUAAUGUCUAAGAAGGGCGGUGUC | 147 | 240 | – | – |
| GACAUGAGGAUCACCCAUGUCCUUCCAGAAGGCUGGCGCGCGAAACCUAAAUCAGUUCCGGGCACAGAGGAUAUGGGCAGUUGG | – | – | 67.2 | 14.3 |
| GACCGAUAGUCAGGAUAUGCAUGGUUAGUUGAUUACAUGAGGAUCACCCAUGUAGAAGGGACUUUGGCUAAAUCCGUGAUGCGU | 22.3 | 51.7 | – | – |
